Changes are numbered by the printed parent chain.
Columns and labels:
Assay in all cases: isothermal titration calorimetry
Conditions in all cases: PBS, 298 K, 30 μM protein; GFP fusion
[1] = target: T1, GFP-RBP(L19A); ribose binding protein (RBP) (Escherichia coli, UniProt P02925, L44A/T160A/Q260A)
T1 sequence (P02925 26-296 L44A/T160A/Q260A): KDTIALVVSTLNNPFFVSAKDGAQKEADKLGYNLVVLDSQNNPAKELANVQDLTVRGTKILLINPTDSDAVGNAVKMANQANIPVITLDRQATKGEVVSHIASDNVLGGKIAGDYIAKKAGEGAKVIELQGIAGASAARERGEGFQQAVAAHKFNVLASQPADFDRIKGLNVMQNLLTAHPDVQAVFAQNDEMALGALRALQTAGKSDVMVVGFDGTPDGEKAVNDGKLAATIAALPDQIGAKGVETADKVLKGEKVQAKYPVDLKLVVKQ

[2] = target: T2, GFP-RBP(L19A); ribose binding protein (RBP) (Escherichia coli, UniProt P02925, L44A/Q260A)
T2 sequence (P02925 26-296 L44A/Q260A): T1 sequence (P02925 26-296 L44A/T160A/Q260A) with A135T

[3] = target: T3, GFP-RBP(L19A); ribose binding protein (RBP) (Escherichia coli, UniProt P02925, L44A)
T3 sequence (P02925 26-296 L44A): T1 sequence (P02925 26-296 L44A/T160A/Q260A) with A135T, A235Q
Procedure, shortened: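 GFP-RBP(L19A) expressed in E. coli BL21(DE3) and Ni-affinity purified with on-column 8 M urea unfolding and refolding to strip endogenous ribose, then size-exclusion in PBS. ITC at 298 K: cell held 30 μM protein in PBS against a deionized water reference; ribose at 10x protein concentration in PBS. Kd came from nonlinear regression fits of the binding isotherms.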

OC1OC[C@@H](O)[C@@H](O)[C@H]1O (stereo partly drawn) [ribose]
Kd [1]: 130 µM | Kd [2]: 10 µM | Kd [3]: 0.3 ± 0.1 µM

From paper PMC7649717 (Analytical chemistry, 2020)
